# Laboratory results from ChEMBL document CHEMBL2040714, “Synthesis of methylated quercetin derivatives and their reversal activities on P-gp- and BCRP-mediated multidrug resistance tumour cells” (Eur J Med Chem, 2012).
# Legend:
# [1] = biological target: T1, Broad substrate specificity ATP-binding cassette transporter ABCG2 (Homo sapiens, UniProt Q9UNQ0); assay: Reversal of BCRP-mediated drug resistant in human MCF7-MX100 cells assessed as potentiation of topotecan-induced cytotoxicity at 1 uM after 5 days by MTS assay; format: cell-based; conditions: mcf7-mx100, 120 h
# T1 sequence (Q9UNQ0 whole entry): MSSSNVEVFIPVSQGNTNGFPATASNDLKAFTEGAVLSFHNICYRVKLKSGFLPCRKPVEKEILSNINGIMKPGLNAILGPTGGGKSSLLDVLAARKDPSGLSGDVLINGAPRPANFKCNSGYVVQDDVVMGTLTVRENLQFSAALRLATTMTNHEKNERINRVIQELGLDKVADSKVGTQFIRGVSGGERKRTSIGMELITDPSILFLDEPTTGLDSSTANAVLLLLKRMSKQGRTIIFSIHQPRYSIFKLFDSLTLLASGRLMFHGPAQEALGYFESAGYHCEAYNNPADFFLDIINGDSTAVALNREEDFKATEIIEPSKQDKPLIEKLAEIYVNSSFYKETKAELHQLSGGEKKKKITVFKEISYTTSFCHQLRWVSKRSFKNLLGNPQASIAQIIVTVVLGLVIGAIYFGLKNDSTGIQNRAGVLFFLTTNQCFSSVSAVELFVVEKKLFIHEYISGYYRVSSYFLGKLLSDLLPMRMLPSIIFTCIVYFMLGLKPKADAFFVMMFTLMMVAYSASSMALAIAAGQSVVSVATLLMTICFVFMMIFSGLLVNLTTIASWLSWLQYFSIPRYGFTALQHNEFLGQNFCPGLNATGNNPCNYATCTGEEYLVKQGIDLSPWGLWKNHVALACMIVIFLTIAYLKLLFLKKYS
# Homo sapiens = organism: Homo sapiens; assay: Reversal of p-glycoprotein-mediated drug resistant in human LCC-6/MDR cells assessed as potentiation of paclitaxel-induced cytotoxicity at 1 uM after 5 days by MTS assay; format: cell-based
# How it was run: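 LCC6MDR cells (6000/well, DMEM with 10% FBS) given paclitaxel over a range of doses, with or without 1 μM modulator, for 5 days at 37 °C; MTS read-out. IC50 from dose–response curves, and RF = IC50 without / IC50 with 1.0 μM modulator. N = 2–4 independent experiments, mean ± SEM.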
# [2] = Cytotoxicity against human LCC-6 cells after 5 days by MTS assay; format: cell-based; conditions: LCC-6, 120 h
# How it was run: (§1)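 Cells seeded in 96-well plates (6000/well for LCC6 and LCC6MDR) and exposed to a range of derivative concentrations, dissolved in DMSO at no more than 1% final, for 5 days at 37 °C. Viability read by MTS; IC50 taken from dose–response curves. Three repeats, mean ± SEM. LCC6 lines grown in DMEM with 10% heat-inactivated FBS; L929 is a mouse fibroblast line.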
# L929 = assay: Cytotoxicity against mouse L929 cells after 5 days by MTS assay; format: cell-based; conditions: L929, 120 h; how it was run: as §1
# [3] = biological target: T1, Broad substrate specificity ATP-binding cassette transporter ABCG2; assay: Reversal of BCRP-mediated drug resistant in human HEK293/R2 cells assessed as potentiation of topotecan-induced cytotoxicity at 1 uM after 5 days by MTS assay; format: cell-based; conditions: hek293/r2, 120 h
# [4] = Cytotoxicity against multidrug resistant human LCC6MDR cells after 5 days by MTS assay; conditions: 120 h
# [5] = biological target: Multidrug resistance-associated protein 1 (Homo sapiens, UniProt P33527); assay: Reversal of MRP1-mediated drug resistant in human 2008/MRP1 cells assessed as potentiation of doxorubicin-induced cytotoxicity at 1 uM after 5 days by MTS assay; format: cell-based; conditions: 2008/mrp1, 120 h
# NCI/ADR-RES = assay: Modulation of p-glycoprotein-mediated drug resistant in human MCF7/ADR cells assessed as increase of daunomycin accumulation at 100 uM; format: cell-based
# Chain of Multidrug resistance-associated protein 1 (P33527 whole entry): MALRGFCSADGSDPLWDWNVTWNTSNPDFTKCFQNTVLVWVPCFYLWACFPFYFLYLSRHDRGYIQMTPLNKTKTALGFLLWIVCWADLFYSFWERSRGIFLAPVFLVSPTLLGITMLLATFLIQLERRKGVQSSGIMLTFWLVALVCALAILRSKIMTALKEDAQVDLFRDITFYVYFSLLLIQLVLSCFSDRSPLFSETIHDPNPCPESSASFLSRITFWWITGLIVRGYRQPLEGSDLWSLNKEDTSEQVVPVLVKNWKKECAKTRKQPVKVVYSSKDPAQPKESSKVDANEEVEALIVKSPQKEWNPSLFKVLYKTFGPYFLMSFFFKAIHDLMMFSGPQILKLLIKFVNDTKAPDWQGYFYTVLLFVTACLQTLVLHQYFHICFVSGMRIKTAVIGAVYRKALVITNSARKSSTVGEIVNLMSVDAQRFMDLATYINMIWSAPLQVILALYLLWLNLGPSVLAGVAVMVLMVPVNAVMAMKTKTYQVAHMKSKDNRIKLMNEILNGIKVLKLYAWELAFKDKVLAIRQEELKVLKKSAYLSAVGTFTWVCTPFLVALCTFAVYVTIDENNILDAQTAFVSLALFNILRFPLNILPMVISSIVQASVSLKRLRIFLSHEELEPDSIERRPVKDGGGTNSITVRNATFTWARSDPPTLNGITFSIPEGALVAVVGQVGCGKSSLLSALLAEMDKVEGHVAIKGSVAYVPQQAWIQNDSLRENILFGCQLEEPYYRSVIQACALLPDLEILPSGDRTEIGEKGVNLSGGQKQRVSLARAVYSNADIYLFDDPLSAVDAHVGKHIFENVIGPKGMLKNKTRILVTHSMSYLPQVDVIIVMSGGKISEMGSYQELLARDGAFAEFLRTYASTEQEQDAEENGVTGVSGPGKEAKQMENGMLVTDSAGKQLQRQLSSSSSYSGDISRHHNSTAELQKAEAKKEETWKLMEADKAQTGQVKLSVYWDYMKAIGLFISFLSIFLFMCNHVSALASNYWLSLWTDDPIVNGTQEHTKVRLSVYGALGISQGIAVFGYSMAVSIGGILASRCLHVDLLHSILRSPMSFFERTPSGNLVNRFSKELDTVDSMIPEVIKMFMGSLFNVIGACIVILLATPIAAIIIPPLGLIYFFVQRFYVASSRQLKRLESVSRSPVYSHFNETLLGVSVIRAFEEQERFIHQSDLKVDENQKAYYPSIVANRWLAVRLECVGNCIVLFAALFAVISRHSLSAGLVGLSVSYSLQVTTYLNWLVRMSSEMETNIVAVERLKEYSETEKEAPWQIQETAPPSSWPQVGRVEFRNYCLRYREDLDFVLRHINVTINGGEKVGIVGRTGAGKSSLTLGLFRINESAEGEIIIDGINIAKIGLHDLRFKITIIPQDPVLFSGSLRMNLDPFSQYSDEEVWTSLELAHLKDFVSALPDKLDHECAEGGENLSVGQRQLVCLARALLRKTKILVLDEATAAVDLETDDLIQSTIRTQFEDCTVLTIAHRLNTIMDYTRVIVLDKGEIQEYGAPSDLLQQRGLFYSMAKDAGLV
SMILES,fold change (FC) [1],fold change (FC) (Homo sapiens),IC50 [2],IC50 (L929),fold change (FC) [3],IC50 [4],fold change (FC) [5],Activity (NCI/ADR-RES)
COc1cc(OC)c2c(=O)c(OCCOC(=O)/C=C/c3cc(OC)c(OC)c(OC)c3)c(-c3ccc(OC)c(OC)c3)oc2c1,9.1,6,> 100 µM,> 100 µM,14,> 100 µM,1.5,
COc1cc(OC)c2c(=O)c(OCc3cc(OC)c(OC)c(OC)c3)c(-c3ccc(OC)c(OC)c3)oc2c1,4.7,9.6,14.5 µM,17.6 µM,11.3,46.6 µM,1.2,
COc1cc(OC)c2c(=O)c(OCCOC(=O)c3ccc(OC)c(OC)c3)c(-c3ccc(OC)c(OC)c3)oc2c1,6.7,6.4,> 100 µM,> 100 µM,4.6,> 100 µM,1.2,
COc1cc(OC)c2c(=O)c(OCCOc3cc4c(Nc5ccc(F)c(Cl)c5)ncnc4cc3OC)c(-c3ccc(OC)c(OC)c3)oc2c1,1.2,1.5,> 100 µM,> 100 µM,4.3,> 100 µM,1,
COc1cc(OC)c2c(=O)c(OC(=O)c3cc(OC)c(OC)c(OC)c3)c(-c3ccc(OC)c(OC)c3)oc2c1,9.6,2.1,> 79 µM,74.1 µM,5.8,87.4 µM,0.9,
COc1cc(OC)c2c(=O)c(OCCn3cnc4c(=O)n(C)c(=O)n(C)c43)c(-c3ccc(OC)c(OC)c3)oc2c1,1.4,1.2,> 100 µM,> 100 µM,1.4,> 100 µM,1,
COc1cc(OC)c2c(=O)c(OCCn3cnc4c(N)ncnc43)c(-c3ccc(OC)c(OC)c3)oc2c1,1.2,1.1,> 100 µM,> 100 µM,1.2,> 100 µM,0.8,
C[C@@H]1O[C@@H](OC[C@H]2O[C@@H](Oc3c(-c4ccc(O)c(O)c4)oc4cc(O)cc(O)c4c3=O)[C@H](O)[C@@H](O)[C@@H]2O)[C@H](O)[C@H](O)[C@H]1O [RUTIN],4.3,0.9,> 100 µM,> 100 µM,1.3,> 100 µM,1.2,
COc1cc(OC)c2c(=O)c(OCCOC(=O)c3cc(OC)c(OC)c(OC)c3)c(-c3ccc(OC)c(OC)c3)oc2c1,2,3.2,> 100 µM,> 100 µM,4.7,> 100 µM,1.1,
COc1ccc(CCN(C)CCCC(C#N)(c2ccc(OC)c(OC)c2)C(C)C)cc1OC (configuration not stated),,,,,,,,229%
COc1cc(O)c2c(=O)c(OC)c(-c3ccc(OC)c(OC)c3)oc2c1 [RETUSIN],19.3,3.7,> 100 µM,> 100 µM,13,> 100 µM,0.7,
COc1cc(OC)c2c(=O)c(O[C@@H]3O[C@H](CO[C@@H]4O[C@@H](C)[C@H](OC)[C@@H](OC)[C@H]4OC)[C@@H](OC)[C@H](OC)[C@H]3OC)c(-c3ccc(OC)c(OC)c3)oc2c1,5.3,1,> 100 µM,> 100 µM,1.5,> 100 µM,1.4,
COc1cc(OC)c2c(=O)c(O)c(-c3ccc(OC)c(OC)c3)oc2c1,6,1.7,> 100 µM,> 100 µM,3.3,> 100 µM,0.7,
COc1ccc(C(=O)OCCOc2c(-c3ccc(OC)c(OC)c3)oc3cc(OC)cc(OC)c3c2=O)cc1,7.3,11.3,> 100 µM,> 100 µM,12.1,> 100 µM,1.5,
O=c1c(O)c(-c2ccc(O)c(O)c2)oc2cc(O)cc(O)c12 [QUERCETIN],,,> 100 µM,> 100 µM,,> 100 µM,,202%
COc1cc(OC)c2c(=O)c(OCC(=O)c3ccc(OC)c(OC)c3)c(-c3ccc(OC)c(OC)c3)oc2c1,1.4,1.3,> 100 µM,> 100 µM,1.4,> 100 µM,0.9,
COc1cc(OC)c2c(=O)c(OC)c(-c3ccc(OC)c(OC)c3)oc2c1,7.9,1.9,> 100 µM,> 100 µM,8.7,> 100 µM,0.8,
COc1cc(OC)c2c(=O)c(OCCO)c(-c3ccc(OC)c(OC)c3)oc2c1,1.5,1.4,> 100 µM,> 100 µM,3.9,> 100 µM,0.8,
